From ChEMBL document CHEMBL4513216, “Probing the Open Global Health Chemical Diversity Library for Multistage-Active Starting Points for Next-Generation Antimalarials” (ACS Infect Dis, 2020)

Experiment: Toxicity liver stage against HepG2, at 10uM
Type: cell-based
Set-up: test concentration 10 uM, cell line HepG2-A16-CD81EGFP
Conditions: human, HepG2-A16-CD81EGFP cells; read-out: INHIBITION
In short: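 Uninfected HepG2-A16-CD81EGFP cells, 3 × 10^3 per well, 1536-well, plated on prespotted compound at 10 μM final, parasite-free screening media added to match infected plates; puromycin 10 μM positive, DMSO 0.5% negative; run in parallel with 48 h PbLuc assay at 37 °C, 5% CO2; viability by CellTiter-Glo luminescence, normalized to controls.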

SMILES | cytotoxicity at 10 µM [%]
COc1ccc(C2=NOC(C(=O)N3CCCc4ccccc43)C2)cc1 (stereo not drawn) | 0.863
CCN(CC)C(=O)CSc1nnc(CCNC(=O)OC(C)(C)C)o1 | 12
CNC(=O)[C@@H](C1CCCCC1)N1CCC[C@H]1C(=O)NC1CC1 | 5.56
O=C(Nc1ncnc2c1CCC2)c1ccc2c(c1)OCO2 | 4.42
O=C1CCCC2(CCN(C(=O)c3cnccn3)CC2)N1 | -12.9
O=C(NC1CCCC1)c1n[nH]c2c1CNCC2 | 0.582
O=S(=O)(C1CC1)N1CCC2(CC1)COC(COc1ccccn1)C2 (stereo not drawn) | 3.35
COCc1ncn2c1CN(C(=O)c1ccc[nH]1)CC2 | 1.84
O=C(O)c1nc(SCc2ccc(F)cc2)ncc1Br | -3.11
CC(C)CC(NC(=O)Nc1ccc(F)c(Cl)c1)C(=O)O (stereo not drawn) | 8.19
COc1cccc(CNC(=O)CC2CSc3ncc(C)c(=O)n32)c1 (stereo not drawn) | 10.4
Cc1cc2nc(SCC(=O)N3CCCC3)n(C(C)C)c(=O)c2[nH]1 | -7.53
Cc1cc(C2CCCN(S(=O)(=O)N(C)C)C2)ccn1 (stereo not drawn) | 21.4
CC[C@@H](Cn1ncc2ccccc2c1=O)NC(=O)c1cnc(C)cn1 | 7.92
CN(C)CC(=O)N1CCOCC(Cc2ccccn2)C1 (stereo not drawn) | 5.88
CNC(=O)c1cn[nH]c1C1CCCN1C(=O)c1ccccn1 (stereo not drawn) | 8.52
COCC(=O)N1CCN(C)C(=O)C(Cc2ccccc2-c2cccs2)C1 (stereo not drawn) | -3.73
CNC(=O)c1cn[nH]c1C1CCCN1C(=O)c1cccnc1 (stereo not drawn) | -23.3
O=C(Cc1ccccc1)N1CCOC(c2nc(-c3ncccn3)no2)C1 (stereo not drawn) | -22.6
CN1CCc2nc(C3CCCN(C(=O)CC(C)(C)C)C3)ncc2C1 (stereo not drawn) | -10.3
Cc1cc(C(F)(F)F)nc(N(C)Cc2c(C)noc2C)n1 | -13.2

SMILES | cytotoxicity at 10 µM [%]
CS(=O)(=O)c1ccccc1-n1cc(NC(=O)CC(F)(F)F)cn1 | 1.42
CC(SCCC(=O)NC(N)=O)c1cccc(F)c1 (stereo not drawn) | 5.28
Cc1cc(C)n(CC(C)CNC(=O)CCc2ccco2)n1 (stereo not drawn) | -1.05
CC(C)OCCCNC(=O)CN1CCN(c2nccs2)CC1 | 3.44
CC(C)NC(=O)CNC(=O)c1csc(Cc2ccccc2F)n1 | -4.44
O=C(NC1CCS(=O)(=O)C1)c1ccc(SCc2cscn2)cc1 (stereo not drawn) | -1.23
CNC(=O)c1ccc(NC2CCN(CC(F)(F)F)C2=O)cc1Cl (stereo not drawn) | -1.13
CC(C)N1CCC(CNC(=O)CCc2cc(F)ccc2F)C1 (stereo not drawn) | -5.38
COC(=O)c1cccc(S(=O)(=O)Nc2ccc(F)c(C(N)=O)c2)c1 | 8.67
CN1CCC(C(=O)N2CCC(=Cc3cccc(F)c3)CC2)CC1=O (stereo not drawn) | -2.19
N#Cc1cnc(NC2CCN(C(=O)C3CC3)CC2)c(Cl)c1 | -7.32
CCS(=O)(=O)NC1CCCN(Cc2ccn(C)c(=O)c2)C1 (stereo not drawn) | -1.82
Cc1nnc(C(C)Nc2ccc(OCCc3ccccc3)nc2)o1 (stereo not drawn) | -4.08
CCC(C)(CNC(=O)Nc1nccs1)N1CCOCC1 (stereo not drawn) | -6.46
CC(C)NC(=O)NCc1ccccc1NS(=O)(=O)c1ccccc1 | 9.6
CCNC(=O)NCc1ccnc(N(C)C)n1 | -0.786
O=C(c1cc2c([nH]c1=O)CCC2)N1CCCC1c1ccccc1 (stereo not drawn) | -5.76
Cn1c(C(=O)N2CCC(C(N)=O)C2)c(Cl)c2ccccc21 (stereo not drawn) | 2.03
CC(CCO)Nc1cccc(C(F)(F)F)n1 (stereo not drawn) | -2.8
CN(C)C(CNC(=O)c1ccc(-n2cnnn2)cc1)c1ccccc1Cl (stereo not drawn) | -8.16
NC(=O)c1ccc(CNCC2CCN(CCO)CC2)cc1 | -9.93

SMILES | cytotoxicity at 10 µM [%]
CCOC(=O)c1nc(CN2CCC(NC(=O)C(C)C)CC2)cs1 | -2.98
O=C(c1c[nH]c2ncccc12)N1CCC(COc2ccccc2)CC1 | 14.4
CN(Cc1ccsc1)C(=O)c1ccc(F)c(NS(C)(=O)=O)c1 | -5.7
O=C1CCC(C(=O)Nc2ccc(=O)n(Cc3ccc(Cl)c(Cl)c3)c2)N1 (stereo not drawn) | -8.47
CC(C)c1ncc(Cl)c(C(=O)N2CCCN3CCCC3C2)n1 (stereo not drawn) | -10.2
CC(=O)NCc1ccc(C(=O)Nc2ccc3c(c2)C(=O)NC3)cc1 | 0.202
CC(=O)Nc1cc(CN(C)C)ccc1C | -1.89
CC1c2cccn2CCN1C(=O)CCc1nc(C2CC2)no1 (stereo not drawn) | -2.13
Cc1nc(C(C)C)sc1C(=O)NCC(C)(C)N1CCOCC1 | -6.47
CCNC(=O)NC(=O)CN1CCOC(c2cccc(Br)c2)C1 (stereo not drawn) | 1.83
Cn1cccc(NC(=O)N2CCC(Cc3ccccc3)C2)c1=O (stereo not drawn) | 11.9
CN(CC(F)(F)F)C(=O)CNC(=O)Cc1ccc(O)cc1Cl | -1.11
CN1CCCC1CNC(=O)c1nnn(-c2ccc(F)cc2)c1C1CC1 (stereo not drawn) | -15.9
Cc1cc(NS(=O)(=O)c2ccccc2F)ccc1-n1cccc1C(=O)O | -5.67
CCC(C)N(Cc1cccnc1)Cc1cc2c(cc1OC)OCO2 (stereo not drawn) | 3.17
O=C(NCCc1cscn1)c1coc(CN2CCOCC2)c1 | -3.7
COCc1nc(C2CC2)nn1-c1cccc(F)c1 | 2.64
CCn1c(N)nc2cc(C(=O)NCCc3ccncc3)cnc21 | 1.22
Cc1csc(CNc2ccc(-c3nc(C4CC4)no3)cn2)n1 | -16.2
Cc1nc2c(c(N[C@H](C(N)=O)C(C)C)n1)Cc1ccccc1OC2 | 4.71
CCC[C@@H]1CN(Cc2ccccc2-c2ccco2)C[C@H]1NC(C)=O | 20.9

SMILES | cytotoxicity at 10 µM [%]
COc1cccn(CC(=O)N(C)Cc2ccoc2)c1=O | -9.93
Cc1oc(C(=O)O)cc1S(=O)(=O)Nc1ccc(Cl)cc1F | -0.354
NC(=O)c1cc(C2CCCN(C(=O)CCc3ccccn3)C2)n[nH]1 (stereo not drawn) | -8.47
CC(=O)N1CCN(C(=O)Nc2cnc3c(cnn3C(C)C)c2)CC1 | -0.192
CC(Cc1ccc(Cl)cc1)NC(=O)Nc1cnn(CC(N)=O)c1 (stereo not drawn) | -5.86
CCc1ccsc1C(=O)N1CCN(CCN2C(=O)CCC2=O)CC1 | -3.82
Cc1csc(C2CCCCN2C(=O)CN(C)C(C)C)n1 (stereo not drawn) | -3.62
Cc1nn(C)c(N(C)C)c1CNCc1ccc(C(=O)N(C)C)cc1 | -9.55
c1ccc(CCCN2CCOC(Cn3cccn3)C2)cc1 (stereo not drawn) | 9.11
CC1CN(C(=O)CN(Cc2ccco2)Cc2cccs2)CCO1 (stereo not drawn) | -7.68
O=C(c1nn(-c2ccccc2F)cc1O)N1CCCC1 | -4.99
Cc1ccc(-c2nnc(CN3CCOC(Cn4cccn4)C3)o2)cc1 (stereo not drawn) | -8.06
CNC(=O)[C@@H]1CC[C@@H]2[C@@H](CCN2Cc2cn(C)c3ccccc23)O1 | 10.7
CC(C)NC1CCc2c(ccc(=O)n2CCN2CCCC2=O)C1 (stereo not drawn) | 9.52
c1cc(CN2CC[C@@H]3[C@@H](CO[C@H]3CN3CCOCC3)C2)cs1 | -1.19
FC1(F)CCN(Cc2cccnc2)CC12CCN(c1cnccn1)C2 (stereo not drawn) | 2.6
O=C(CCn1c(C(F)(F)F)cc2cccnc21)N1CCOCC1 | -22.6
OC(CN1CCN(Cc2ccccc2)CC1)C1CC1 (stereo not drawn) | 3.3
O=C([C@H]1COC[C@H]2CN(C3CCOCC3)C[C@H]21)N1CCC(F)CC1 | -112
O=C(O)c1cc(C=Cc2ccccc2)ncn1 | 5.17
